# Laboratory results: ChEMBL document CHEMBL1255376, “Comparative surveillance study of telavancin activity against recently collected gram-positive clinical isolates from across the United States” (2008)
# Tests used:
# [1] = test system: Staphylococcus simulans; test: Antibacterial activity against methicillin-susceptible coagulase-negative Staphylococcus simulans clinical isolate by broth microdilution method; type: functional
# Outline: (§1)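 MICs by CLSI broth microdilution in frozen trays pre-loaded with serial dilutions of each agent. Quality-control strains run in parallel: E. faecalis ATCC 29212 and ATCC 51299, S. aureus ATCC 29213, S. pneumoniae ATCC 49619. Comparator susceptibility categories follow CLSI breakpoints. Methicillin resistance in staphylococci assigned from the oxacillin MIC.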
# [2] = test system: Staphylococcus haemolyticus; test: Antibacterial activity against methicillin-resistant coagulase-negative Staphylococcus haemolyticus clinical isolate by broth microdilution method; type: functional; outline: as §1
# [3] = test system: Streptococcus sp.; test: Antibacterial activity against Streptococcus sp. Group F clinical isolate by broth microdilution method; type: functional
# Outline: (§2)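 MIC by CLSI broth microdilution in frozen microtiter trays holding serial dilutions of each agent, prepared from standard laboratory powders. Comparator susceptibility interpreted with CLSI breakpoints.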
# [4] = test system: Staphylococcus capitis; test: Antibacterial activity against daptomycin-nonsusceptible Staphylococcus capitis isolate 1285355 by broth microdilution method; type: functional
# Outline: as §2, with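 “powders. E. faecalis ATCC 29212 and ATCC 51299, S. aureus ATCC 29213 and S. pneumoniae ATCC 49619 run in parallel as quality-control strains.” for “powders.”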
# [5] = test system: Enterococcus faecium; test: Antibacterial activity against vancomycin-resistant and teichoplanin-susceptible Enterococcus faecium clinical isolate by broth microdilution method; type: functional; outline: as §1
# [6] = test system: Staphylococcus hominis; test: Antibacterial activity against methicillin-susceptible coagulase-negative Staphylococcus hominis clinical isolate by broth microdilution method; type: functional; outline: as §1
# [7] = test system: Streptococcus oralis; test: Antibacterial activity against Streptococcus oralis clinical isolate by broth microdilution method; type: functional
# Outline: as §2, with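 “powders. E. faecalis ATCC 29212 and ATCC 51299, S. aureus ATCC 29213 and S. pneumoniae ATCC 49619 run in parallel as quality-control strains.” for “powders.”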
# [8] = test system: Streptococcus equinus; test: Antibacterial activity against Streptococcus bovis clinical isolate by broth microdilution method; type: functional
# Outline: as §2, with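 “powders. E. faecalis ATCC 29212 and ATCC 51299, S. aureus ATCC 29213 and S. pneumoniae ATCC 49619 run in parallel as quality-control strains.” for “powders.”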
# [9] = test system: Enterococcus faecalis; test: Antibacterial activity against vancomycin-susceptible Enterococcus faecalis clinical isolate by broth microdilution method; type: functional; outline: as §1
# [10] = test system: Staphylococcus aureus; test: Antibacterial activity against daptomycin-nonsusceptible Staphylococcus aureus isolate 1176127 by broth microdilution method; type: functional; outline: as §1
# [11] = test system: Staphylococcus capitis; test: Antibacterial activity against methicillin-resistant coagulase-negative Staphylococcus capitis clinical isolate by broth microdilution method; type: functional; outline: as §1
# [12] = Antibacterial activity against Streptococcus sp. Group G clinical isolate by broth microdilution method; type: functional
# Outline: as §2, with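 “powders. E. faecalis ATCC 29212 and ATCC 51299, S. aureus ATCC 29213 and S. pneumoniae ATCC 49619 run in parallel as quality-control strains.” for “powders.”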
# [13] = test system: Staphylococcus hominis; test: Antibacterial activity against methicillin-resistant coagulase-negative Staphylococcus hominis clinical isolate by broth microdilution method; type: functional; outline: as §1
# [14] = test system: Staphylococcus capitis; test: Antibacterial activity against methicillin-susceptible coagulase-negative Staphylococcus capitis clinical isolate by broth microdilution method; type: functional; outline: as §1
# [15] = test system: Staphylococcus aureus; test: Antibacterial activity against daptomycin-nonsusceptible Staphylococcus aureus isolate 1171063 by broth microdilution method; type: functional; outline: as §1
# [16] = test system: Staphylococcus saprophyticus; test: Antibacterial activity against methicillin-resistant coagulase-negative Staphylococcus saprophyticus clinical isolate by broth microdilution method; type: functional; outline: as §1
# [17] = test system: Enterococcus faecium; test: Antibacterial activity against vancomycin- and teichoplanin-nonsusceptible Enterococcus faecium clinical isolate by broth microdilution method; type: functional; outline: as §1
# [18] = test system: Staphylococcus cohnii; test: Antibacterial activity against methicillin-susceptible coagulase-negative Staphylococcus cohnii clinical isolate by broth microdilution method; type: functional; outline: as §1
# [19] = test system: Staphylococcus; test: Antibacterial activity against methicillin-susceptible coagulase-negative unspeciated Staphylococcus clinical isolate by broth microdilution method; type: functional; outline: as §1
# [20] = test system: Enterococcus faecalis; test: Antibacterial activity against vancomycin-resistant and teichoplanin-susceptible Enterococcus faecalis clinical isolate by broth microdilution method; type: functional; outline: as §1
# [21] = test system: Staphylococcus aureus; test: Antibacterial activity against daptomycin-nonsusceptible Staphylococcus aureus isolate 1285404 by broth microdilution method
# [22] = test system: Mammaliicoccus sciuri; test: Antibacterial activity against methicillin-susceptible coagulase-negative Staphylococcus sciuri clinical isolate by broth microdilution method; type: functional; outline: as §1
# [23] = test system: Enterococcus faecalis; test: Antibacterial activity against vancomycin- and teichoplanin-nonsusceptible Enterococcus faecalis clinical isolate by broth microdilution method; type: functional; outline: as §1
# [24] = test system: Streptococcus sp.; test: Antibacterial activity against Streptococcus sp. clinical isolate by broth microdilution method; type: functional; outline: as §2
# [25] = test system: Staphylococcus aureus; test: Antibacterial activity against methicillin-susceptible Staphylococcus aureus clinical isolate by broth microdilution method; type: functional; outline: as §1
structure (smiles),measurement,setting,value
CCCCCCCCCC(=O)N[C@@H](Cc1c[nH]c2ccccc12)C(=O)N[C@H](CC(N)=O)C(=O)N[C@@H](CC(=O)O)C(=O)N[C@@H]1C(=O)NCC(=O)N[C@@H](CCCN)C(=O)N[C@@H](CC(=O)O)C(=O)N[C@H](C)C(=O)N[C@@H](CC(=O)O)C(=O)NCC(=O)N[C@H](CO)C(=O)N[C@@H]([C@H](C)CC(=O)O)C(=O)N[C@@H](CC(=O)c2ccccc2N)C(=O)O[C@@H]1C,MIC50,[1],0.5 µg/mL
same,MIC90,[1],1 µg/mL
same,MIC50,[2],0.5 µg/mL
same,MIC90,[2],1 µg/mL
same,MIC50,[3],0.06 µg/mL
same,MIC90,[3],0.25 µg/mL
same,MIC,[4],> 1 µg/mL
same,MIC50,[5],2 µg/mL
same,MIC90,[5],4 µg/mL
same,MIC50,[6],0.5 µg/mL
same,MIC90,[6],1 µg/mL
same,MIC50,[7],0.25 µg/mL
same,MIC90,[7],1 µg/mL
same,MIC50,[8],0.25 µg/mL
same,MIC90,[8],1 µg/mL
same,MIC50,[9],1 µg/mL
same,MIC90,[9],1 µg/mL
same,MIC,[10],> 1 µg/mL
same,MIC50,[11],0.5 µg/mL
same,MIC90,[11],1 µg/mL
same,MIC50,[12],0.06 µg/mL
same,MIC90,[12],0.25 µg/mL
same,MIC50,[13],0.5 µg/mL
same,MIC90,[13],1 µg/mL
same,MIC50,[14],0.5 µg/mL
same,MIC90,[14],1 µg/mL
same,MIC,[15],> 1 µg/mL
same,MIC50,[16],0.5 µg/mL
same,MIC90,[16],1 µg/mL
same,MIC50,[17],2 µg/mL
same,MIC90,[17],4 µg/mL
same,MIC50,[18],0.5 µg/mL
same,MIC90,[18],1 µg/mL
same,MIC50,[19],0.5 µg/mL
same,MIC90,[19],1 µg/mL
same,MIC,[20],0.5 µg/mL
same,MIC,[21],> 1 µg/mL
same,MIC50,[22],0.5 µg/mL
same,MIC90,[22],1 µg/mL
same,MIC,[23],0.5 µg/mL
same,MIC50,[23],0.5 µg/mL
same,MIC90,[23],1 µg/mL
same,MIC50,[24],0.25 µg/mL
same,MIC90,[24],1 µg/mL
same,MIC50,[25],0.5 µg/mL
